Experimental data pooled from the literature.
Each line is one published result; the experiments were not run side by side.
Target: Phosphatidylinositol 5-phosphate 4-kinase type-2 gamma (PIP4K2C, Homo sapiens, UniProt Q8TBX8)
Residues used in one study (Q8TBX8 1-421): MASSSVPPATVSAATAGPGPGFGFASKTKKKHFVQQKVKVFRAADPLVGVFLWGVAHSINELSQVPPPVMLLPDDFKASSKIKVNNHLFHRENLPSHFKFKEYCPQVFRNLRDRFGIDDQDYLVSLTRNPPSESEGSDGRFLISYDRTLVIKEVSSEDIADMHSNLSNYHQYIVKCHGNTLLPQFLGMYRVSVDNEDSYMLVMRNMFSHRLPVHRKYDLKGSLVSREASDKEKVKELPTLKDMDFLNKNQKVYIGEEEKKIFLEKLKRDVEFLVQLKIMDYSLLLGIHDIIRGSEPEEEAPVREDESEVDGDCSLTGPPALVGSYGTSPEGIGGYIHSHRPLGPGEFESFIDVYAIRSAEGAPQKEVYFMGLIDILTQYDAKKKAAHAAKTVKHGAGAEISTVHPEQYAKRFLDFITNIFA

The remaining binding of `COc1cnc(Nc2cccc(S(N)(=O)=O)c2)nc1N1CCN(c2ccccc2)CC1` is reported as 95% (binding, competition with immobilised ligand; 1 µM).
`CCS(=O)(=O)c1cc2cc(C[C@@](O)(CC(C)(C)c3ccc(F)cc3C(N)=O)C(F)(F)F)[nH]c2cn1` gave a remaining binding of 100% (cell-free assay, competition with immobilised ligand; 1 µM).
`O=C(NCCCN1CCOCC1)c1ccc(Nc2nccc(-c3cc4ccccc4s3)n2)cc1` gave a remaining binding of 1.9% (binding, competition with immobilised ligand; 1 µM).
With `O=C(Nc1c[nH]nc1C(=O)NC1CCNCC1)c1cc(F)cc(F)c1` the remaining binding was 76% (binding, competition with immobilised ligand; 1 µM).
With `CN(CCCC(F)(F)F)c1nccc(-c2cnn3ncccc23)n1` the remaining binding was 100% (binding; 1 µM).
`CNCc1ccccc1-c1csc([C@H](C)Nc2nc(C)nc3cc(OC)c(OC)cc23)c1` gave a remaining binding of 100% (cell-free assay, competition with immobilised ligand; 1 µM).
The remaining binding of `Cc1cnn2ncc(-c3ccnc(N(C)C)n3)c2c1` is reported as 80% (binding; 1 µM).
`CC(C)CC(=O)N1CCc2nc(-c3ccc(Br)cc3)nc(N(C)Cc3ccccc3)c2C1` gave a remaining binding of 96% (cell-free assay, competition with immobilised ligand; 0.1 µM).
For `COc1cnc(Nc2cccc(S(N)(=O)=O)c2)nc1N1CCN(c2ccccc2)C(=O)C1`, the remaining binding was 0.95% (binding, competition with immobilised ligand; 1 µM).
`Cc1cc(-n2nc(Cc3cc(F)cc(C(F)(F)F)c3)nc2C)ccc1C(N)=O` gave a remaining binding of 100% (cell-free assay, competition with immobilised ligand; 1 µM).
The remaining binding of `COc1ncc2cc3ccccc3nc2c1C#N` is reported as 100% (cell-free assay, competition with immobilised ligand; 5 µM).
`Cc1nc(NC(=O)N2CCC[C@H]2C(N)=O)sc1-c1ccnc(C(C)(C)C(F)(F)F)c1` gave a remaining binding of 100% (binding, competition with immobilised ligand; 10 µM).
`O=C(c1ccc(Nc2ncc(Cl)c(-c3ccc(Cl)s3)n2)cc1)N1CCC(N2CCCC2)CC1` has a remaining binding of 5.9% (binding, competition with immobilised ligand; 1 µM).
The remaining binding of `CC1CCCN1c1nccc(-c2cnn3ncccc23)n1` (stereo not shown) is reported as 100% (binding; 1 µM).
`Cc1cnc(Nc2ccc(C(=O)N3CCC(N4CCCC4)CC3)cc2)nc1-c1cc2ccccc2s1` has a remaining binding of 5.6% (binding, competition with immobilised ligand; 1 µM).
The remaining binding of `C[C@H]1CCN(c2nccc(-c3cnn4ncccc34)n2)C1` is reported as 42% (binding; 1 µM).
`O=C(N1CCS(=O)(=O)CC1)N1C[C@H](c2ccc(OC(F)(F)F)cc2)C[C@H](c2nc(C3CC3)no2)C1` has a remaining binding of 96% (cell-free assay, competition with immobilised ligand; 1 µM).
With `C[C@@H](c1ccc(-n2cnc3c(N)ncnc32)cc1)N1CCc2nn(C)c(Cc3ccccc3)c2C1=O` the remaining binding was 96% (binding, competition with immobilised ligand; 0.1 µM).
For `Cc1c(NC(=O)c2cc(C(N)=O)nc3cc(F)ccc23)c(C(F)(F)F)nn1Cc1ccc(C(C)(C)C)cc1`, the remaining binding was 76% (cell-free assay, competition with immobilised ligand; 1 µM).
With `COc1ccnn2ncc(-c3ccnc(N(C)C)n3)c12` the remaining binding was 80% (binding; 1 µM).
For `NS(=O)(=O)c1cc(NC(=O)Cc2ccccc2)ccc1Oc1cccc(Cl)c1`, the remaining binding was 100% (cell-free assay, competition with immobilised ligand; 1 µM).
For `N[C@H]1CCN(c2nccc(-c3cnn4ncccc34)n2)C1`, the remaining binding was 81% (binding; 1 µM).
